Test results: ChEMBL document CHEMBL4049439, “Synthesis and Characterization of Tetrahydropyran-Based Bacterial Topoisomerase Inhibitors with Antibacterial Activity against Gram-Negative Bacteria” (J Med Chem, 2017)
Converted amounts (≈) assume the structure as drawn.

What was measured:
[1] = Inhibition of wild-type Acinetobacter baumannii DNA topoisomerase-4 mediated supercoiled pBR322 DNA relaxation by ethidium bromide based agarose gel electrophoresis
[2] = Inhibition of wild-type Escherichia coli DNA topoisomerase-4 mediated supercoiled pBR322 DNA relaxation by ethidium bromide based agarose gel electrophoresis
Staphylococcus aureus = assay: Antibacterial activity against Staphylococcus aureus ATCC 29213 by CLSI broth microdilution method; type: functional
Escherichia coli [3] = assay: Antibacterial activity against wild-type Escherichia coli ATCC 25922 by CLSI broth microdilution method; type: functional
Acinetobacter baumannii = assay: Antibacterial activity against fluoroquinolone-resistant Acinetobacter baumannii T6474 by CLSI broth microdilution method; type: functional
Pseudomonas aeruginosa = assay: Antibacterial activity against Pseudomonas aeruginosa ATCC 27853 by CLSI broth microdilution method; type: functional
[4] = Inhibition of wild-type Escherichia coli DNA gyrase supercoiling activity using relaxed pBR322 DNA as substrate by ethidium bromide based agarose gel electrophoresis
[5] = Inhibition of wild-type Acinetobacter baumannii DNA gyrase supercoiling activity using relaxed pBR322 DNA as substrate by ethidium bromide based agarose gel electrophoresis
[6] = Inhibition of wild-type Pseudomonas aeruginosa DNA gyrase supercoiling activity using relaxed pBR322 DNA as substrate by ethidium bromide based agarose gel electrophoresis
[7] = Inhibition of wild-type Pseudomonas aeruginosa DNA topoisomerase-4 mediated supercoiled pBR322 DNA relaxation by ethidium bromide based agarose gel electrophoresis
[8] = Lipophilicity, log D of the compound at pH 7.4; type: physicochemical; conditions: buffer
Rattus norvegicus [9] = assay: Dose normalized AUC in Wistar rat at 1 mg/kg, iv by LC-MS/MS analysis; type: ADME, organism-based; conditions: in vivo
[10] = Fraction unbound in Wistar rat plasma at 1 mg/kg, iv by rapid equilibrium dialysis; type: ADME, organism-based
Outline: (§1)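 Rats dosed iv at 10 mg/kg or 1 mg/kg. Dose-normalized AUC (μg·h/(mL·dose)) and its unbound counterpart derived via fraction unbound. Clearance, unbound clearance, Vdss and half-life also derived.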

Rattus norvegicus [11] = assay: Dose normalized unbound AUC in Wistar rat at 1 mg/kg, iv by LC-MS/MS analysis; type: ADME, organism-based; conditions: in vivo; outline: as §1
[12] = Clearance in Wistar rat at 1 mg/kg, iv by LC-MS/MS analysis; type: ADME, organism-based; conditions: in vivo; outline: as §1
Rattus norvegicus [13] = assay: Unbound clearance in Wistar rat at 1 mg/kg, iv by LC-MS/MS analysis; type: ADME, organism-based; conditions: in vivo; outline: as §1
[14] = Volume of distribution at steady state in Wistar rat at 1 mg/kg, iv by LC-MS/MS analysis; type: ADME, organism-based; conditions: in vivo, read-out: Vdss
Outline: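 Rats received a single intravenous dose of 10 or 1 mg/kg depending on the compound. Clearance, unbound clearance, Vdss, terminal half-life and dose-normalized AUC were derived from plasma exposure, with unbound fraction (fu) reported for this species.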

[15] = Terminal half-life in Wistar rat at 1 mg/kg, iv by LC-MS/MS analysis; type: ADME, organism-based; conditions: in vivo, read-out: beta t1/2 (converted); outline: as §1
hERG (KCNH2) [16] = target: T1, hERG (KCNH2) (Homo sapiens, UniProt Q12809); assay: Inhibition of human ERG assessed as reduction of K+ current at 30 uM
Outline: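 hERG K+ channel current reduction measured at 30 μM compound concentration.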

[17] = target: Voltage-gated inwardly rectifying potassium channel KCNH2 (Homo sapiens, UniProt Q12809); assay: (§2) Inhibition of human ERG assessed as reduction of K+ current
hERG (KCNH2) [18] = target: T1, hERG (KCNH2); assay: as §2; conditions: human
[19] = Cardiotoxicity against human induced pluripotent stem cell-derived cardiomyocytes assessed as free drug concentration causing inhibition of spontaneous rhythm after 5 to 60 mins by Fluo-4 dye based fluorescence assay; type: toxicity; conditions: cardiac muscle cell
Outline: (§3)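 Spontaneous beating rhythm of human iPSC-derived cardiomyocytes monitored. Reported value is the lowest active concentration, free or total. Free/total conversion corrected for 20% serum in the test solution.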

[20] = Cardiotoxicity against human induced pluripotent stem cell-derived cardiomyocytes assessed as total drug concentration causing effect on spontaneous rhythm after 5 to 60 mins by Fluo-4 dye based fluorescence assay; type: toxicity; conditions: cardiac muscle cell; outline: as §3
Cavia porcellus [21] = assay: Cardiotoxicity in Dunkin-Hartley guinea pig assessed as free plasma concentration causing effect on QT interval administered as iv at 3 mg/kg for first 20 mins of infusion followed by 10 mg/kg for second 20 mins of infusion followed by 30 mg/kg for third 20 mins of infusion by LC-MS/MS analysis; type: toxicity, organism-based; conditions: in vivo
Outline: (§4)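 Anesthetized guinea pigs received 3, 10 and 30 mg/kg iv over three consecutive 20 min periods. MAP, HR and ECG intervals (PR, QRS, RR, QT) recorded continuously. Blood drawn at the end of each period for drug levels. Value is the lowest plasma concentration differing from vehicle-treated animals. Free level uses unbound fraction from rapid equilibrium dialysis of guinea pig plasma.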

Cavia porcellus [22] = assay: Cardiotoxicity in Dunkin-Hartley guinea pig assessed as free plasma concentration causing effect on heart rate administered as iv at 3 mg/kg for first 20 mins of infusion followed by 10 mg/kg for second 20 mins of infusion followed by 30 mg/kg for third 20 mins of infusion by LC-MS/MS analysis; type: toxicity, organism-based; conditions: in vivo; outline: as §4
Cavia porcellus [23] = assay: Cardiotoxicity in Dunkin-Hartley guinea pig assessed as free plasma concentration causing effect on mean arterial pressure administered as iv at 3 mg/kg for first 20 mins of infusion followed by 10 mg/kg for second 20 mins of infusion followed by 30 mg/kg for third 20 mins of infusion by LC-MS/MS analysis; type: toxicity, organism-based; conditions: in vivo; outline: as §4
Cavia porcellus [24] = assay: Cardiotoxicity in Dunkin-Hartley guinea pig assessed as free plasma concentration causing effect on QRS interval administered as iv at 3 mg/kg for first 20 mins of infusion followed by 10 mg/kg for second 20 mins of infusion followed by 30 mg/kg for third 20 mins of infusion by LC-MS/MS analysis; type: toxicity, organism-based; conditions: in vivo; outline: as §4
Cavia porcellus [25] = assay: Cardiotoxicity in Dunkin-Hartley guinea pig assessed as free plasma concentration causing effect on PR interval administered as iv at 3 mg/kg for first 20 mins of infusion followed by 10 mg/kg for second 20 mins of infusion followed by 30 mg/kg for third 20 mins of infusion by LC-MS/MS analysis; type: toxicity, organism-based; conditions: in vivo; outline: as §4
[26] = Fraction unbound in Dunkin-Hartley guinea pig plasma administered as iv at 3 mg/kg for first 20 mins of infusion followed by 10 mg/kg for second 20 mins of infusion followed by 30 mg/kg for third 20 mins of infusion by rapid equilibrium dialysis; type: ADME, organism-based, Cavia porcellus
Escherichia coli [27] = assay: Antibacterial activity against wild-type Escherichia coli MG1655 by CLSI broth microdilution method; type: functional; conditions: K-12 substr. MG1655
Outline: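 MIC (μg/mL) determined on wild-type E. coli MG1655, the parent of isogenic strains with truncated LPS or deleted TolC or AcrAB efflux.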

Escherichia coli [28] = assay: Antibacterial activity against Escherichia coli MG1655 harboring rfac deletion mutant by CLSI broth microdilution method; type: functional; conditions: K-12 substr. MG1655
Outline: (§5)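 MIC (μg/mL) measured against engineered derivatives of E. coli MG1655. ΔrfaC has truncated LPS (raised permeability). ΔtolC lacks the outer-membrane TolC efflux component. ΔacrAB lacks the AcrAB efflux system of the cytoplasmic membrane.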

Escherichia coli [29] = assay: Ratio of MIC for wild-type Escherichia coli MG1655 to MIC for Escherichia coli MG1655 harboring rfac deletion mutant; type: functional, K-12 substr. MG1655
Outline: (§6)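 Fold change in MIC for each MG1655 derivative (ΔacrAB, ΔrfaC, ΔtolC) relative to the MIC measured on wild-type E. coli MG1655, with both MICs in μg/mL.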

Escherichia coli [30] = assay: Antibacterial activity against Escherichia coli MG1655 harboring tolC deletion mutant by CLSI broth microdilution method; type: functional; conditions: K-12 substr. MG1655; outline: as §5
Escherichia coli [31] = assay: Ratio of MIC for wild-type Escherichia coli MG1655 to MIC for Escherichia coli MG1655 harboring tolC deletion mutant; type: functional, K-12 substr. MG1655; outline: as §6
Escherichia coli [32] = assay: Antibacterial activity against Escherichia coli MG1655 harboring AcrAB deletion mutant by CLSI broth microdilution method; type: functional; conditions: K-12 substr. MG1655; outline: as §5
Escherichia coli [33] = assay: Ratio of MIC for wild-type Escherichia coli MG1655 to MIC for Escherichia coli MG1655 harboring AcrAB deletion mutant; type: functional, K-12 substr. MG1655; outline: as §6

T1 sequence (Q12809 whole entry): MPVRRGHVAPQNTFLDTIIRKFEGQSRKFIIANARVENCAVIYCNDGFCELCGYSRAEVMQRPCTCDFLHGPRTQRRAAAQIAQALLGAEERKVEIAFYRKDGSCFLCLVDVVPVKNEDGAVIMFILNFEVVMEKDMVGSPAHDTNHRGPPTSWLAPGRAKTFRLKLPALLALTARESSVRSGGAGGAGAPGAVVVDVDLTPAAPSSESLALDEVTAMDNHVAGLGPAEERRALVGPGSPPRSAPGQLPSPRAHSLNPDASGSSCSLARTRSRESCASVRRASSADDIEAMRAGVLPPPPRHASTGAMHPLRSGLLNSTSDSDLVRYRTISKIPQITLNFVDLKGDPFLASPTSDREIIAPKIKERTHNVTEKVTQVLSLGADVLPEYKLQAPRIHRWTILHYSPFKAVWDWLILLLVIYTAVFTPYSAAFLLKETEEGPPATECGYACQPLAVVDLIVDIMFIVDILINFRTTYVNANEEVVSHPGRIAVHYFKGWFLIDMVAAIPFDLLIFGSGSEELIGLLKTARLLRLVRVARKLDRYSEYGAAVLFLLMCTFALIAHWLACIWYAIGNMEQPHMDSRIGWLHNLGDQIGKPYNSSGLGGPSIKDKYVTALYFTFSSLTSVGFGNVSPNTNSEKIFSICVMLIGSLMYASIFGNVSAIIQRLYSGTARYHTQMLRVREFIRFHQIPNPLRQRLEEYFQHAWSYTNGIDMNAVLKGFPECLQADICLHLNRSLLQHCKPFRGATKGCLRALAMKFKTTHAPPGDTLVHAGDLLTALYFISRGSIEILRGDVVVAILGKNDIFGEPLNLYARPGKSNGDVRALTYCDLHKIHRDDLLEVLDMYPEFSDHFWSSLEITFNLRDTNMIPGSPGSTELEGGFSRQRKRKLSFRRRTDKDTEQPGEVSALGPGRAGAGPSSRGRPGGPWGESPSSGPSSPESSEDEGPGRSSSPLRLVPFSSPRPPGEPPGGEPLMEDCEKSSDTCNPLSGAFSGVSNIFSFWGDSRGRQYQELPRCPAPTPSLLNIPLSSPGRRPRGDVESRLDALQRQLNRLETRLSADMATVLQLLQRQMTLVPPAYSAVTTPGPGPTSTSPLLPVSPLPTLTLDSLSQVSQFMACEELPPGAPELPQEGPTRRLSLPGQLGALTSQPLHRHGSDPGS
Chain of Voltage-gated inwardly rectifying potassium channel KCNH2 (Q12809 whole entry): as above

COc1ccc2ccc(=O)n(C[C@H](O)[C@@H]3CC[C@@H](NCc4ccc5c(n4)NC(=O)CO5)CO3)c2n1
IC50 [1]: 125 nM | IC50 [2]: 30 nM | MIC (Staphylococcus aureus): ≤ 0.03 µg/mL | MIC (Escherichia coli [3]): 0.5 µg/mL (≈ 1.04 µM) | MIC (Acinetobacter baumannii): ≤ 0.03 µg/mL | MIC (Pseudomonas aeruginosa): 8 µg/mL (≈ 16.6 µM) | IC50 [4]: 125 nM | IC50 [5]: 125 nM | IC50 [6]: 125 nM | IC50 [7]: 30 nM | logD [8]: 2 | AUC/dose (Rattus norvegicus [9]): 378 ng·h/mL | fraction unbound [10]: 0.167 | fAUC/dose (Rattus norvegicus [11]): 63 µg·h/mL | clearance [12]: 44 mL/min/kg | CL free (Rattus norvegicus [13]): 263 mL/min/kg | Vd [14]: 2.5 L/kg | half-life [15]: 1 h | inhibition at 30 µM (hERG (KCNH2) [16]): 71% | IC50 [17]: 15000 nM | IC20 (hERG (KCNH2) [18]): 3700 nM | Drug uptake(free) [19]: 0.86 µM | Drug uptake [20]: 1.4 µM | Cp(f) (Cavia porcellus [21]): 1.5 µM | Cp(f) (Cavia porcellus [22]): 6 µM | Cp(f) (Cavia porcellus [23]): 21 µM | Cp(f) (Cavia porcellus [24]): 21 µM | Cp(f) (Cavia porcellus [25]): > 21 µM | fraction unbound at 20 min [26]: 0.43

COc1ccc2ncc(F)c(C[C@H](O)[C@@H]3CC[C@@H](NCc4ccc5c(n4)NC(=O)CO5)CO3)c2n1
IC50 [1]: 125 nM | MIC (Acinetobacter baumannii): 0.125 µg/mL (≈ 0.259 µM) | IC50 [5]: 125 nM | IC50 [6]: 125 nM | IC50 [7]: 125 nM | logD [8]: 2 | MIC (Escherichia coli [27]): 0.5 µg/mL (≈ 1.03 µM) | MIC (Escherichia coli [28]): 0.031 µg/mL (≈ 0.0641 µM) | Ratio (Escherichia coli [29]): 16 | MIC (Escherichia coli [30]): 0.004 µg/mL (≈ 0.00827 µM) | Ratio (Escherichia coli [31]): 100 | MIC (Escherichia coli [32]): 0.004 µg/mL (≈ 0.00827 µM) | Ratio (Escherichia coli [33]): 100 | AUC/dose (Rattus norvegicus [9]): 457 ng·h/mL | fraction unbound [10]: 0.086 | fAUC/dose (Rattus norvegicus [11]): 39 µg·h/mL | clearance [12]: 37 mL/min/kg | CL free (Rattus norvegicus [13]): 430 mL/min/kg | Vd [14]: 2.5 L/kg | half-life [15]: 1.3 h
